# Assay outcomes as filed in PubChem.
# Rows were chosen to be rich in hits. Some 2.7% of all compounds tested hit in one or more screens of this group.
# MC4R barr agon: agonists of human melanocortin 4 receptor (MC4R) beta-arrestin; U2OS MC4R beta-arrestin complementation, luminescence; percent of melanotan II response, DMSO zero; P32245; activation, % at 8.9 µM; 360,000 tested, 0.98% active;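 active = activation above a per-plate cutoff, the mean activation of sample wells on that plate plus 3 SD, cut at about 8% in these data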
# Target sequence (P32245 whole entry, looked up): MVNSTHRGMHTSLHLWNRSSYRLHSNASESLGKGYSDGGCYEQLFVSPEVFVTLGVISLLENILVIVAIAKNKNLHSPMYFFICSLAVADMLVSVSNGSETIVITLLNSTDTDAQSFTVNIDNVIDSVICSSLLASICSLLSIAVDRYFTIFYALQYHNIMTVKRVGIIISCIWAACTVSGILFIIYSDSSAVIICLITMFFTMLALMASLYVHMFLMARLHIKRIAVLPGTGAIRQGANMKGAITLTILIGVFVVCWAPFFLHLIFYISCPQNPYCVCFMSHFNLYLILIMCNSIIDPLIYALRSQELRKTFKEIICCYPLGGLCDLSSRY
# NR1D1 modulator: modulates human Rev-erb alpha binding to DNA; activity, % at 10 µM; Rev-erbα–FITC-DNA binding, fluorescence polarization, 90 min; 370,000 tested, 0.79% active; P20393;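 active = activity above about 14%, limit read from the data; passing the limit was not always enough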;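 also: 0% = DMSO wells with 35 nM protein and 100% = DMSO wells with 750 nM protein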
# NR2E3 ag-1: agonists of human nuclear receptor NR2E3. inhibition of corepressor binding, % at 4.78 µM. Q9Y5X4. 320,000 tested, 0.12% active. GST-NR2E3/biotin-RetCOR TR-FRET, 1536-well;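 active = percent inhibition above the cutoff of mean plus 3 SD of all tested compounds, set per screening campaign, cut at about 20% in these data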;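 also: 0% = DMSO wells and 100% = biotin wells as full block of FRET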
#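 System: GST-NR2E3 and biotin-RetCOR proteins; probe or stimulus: 7 nM biotin-RetCOR; doses: compound at 4.8 µM, single dose; schedule: Compound–protein incubation for 5 h at 4 °C; detection: time-resolved FRET; read-out: percent inhibition; controls: biotin wells as high control, 0.6% DMSO wells as low control; format: 1536-well plates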
# MC4R antag cAMP: blocks human MC4R cAMP signaling. 360,000 tested, 0.48% active. P32245. inhibition, % at 6.5 µM. AID 540295. MC4R-expressing cells, MTII-stimulated cAMP, LANCE TR-FRET;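 active = inhibition above its plate's cutoff, the mean of tested wells on that plate plus 3 SD, cut at about 29% in these data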;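 also: 0% = Melanotan II alone and 100% = Melanotan II plus saturating MCL0020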
#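 Assay system: human MC4R-expressing U2OS cells; reagent: Melanotan II stimulation of cells; dosing: 6.5 µM single dose; timing: compound 30 min, challenge 1 h, detection 1 h; signal: TR-FRET cAMP assay; replicates: one well per compound, no replicates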
# PG9 binder: small molecules binding HIV-1 gp120 antibody PG9 | TR-FRET gp120-PG9 antibody binding | inhibition, % at 6.7 µM | 360,000 tested, 0.43% active | AID 624416; in the data active = inhibition above about 8.5%
# NR2E3 ag-2: activates human NR2E3 receptor; 360,000 tested, 0.35% active; CHO-S Gal4-NCOR/VP16-NR2E3 two-hybrid, luciferase; inhibition of corepressor binding, % at 3.98 µM; Q9Y5X4;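 active = inhibition above the mean of all tested compounds plus 3 SD, cut at about 70% in these data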;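 also: 0% = DMSO with NR2E3 transfected cells and 100% = cells lacking NR2E3 construct; higher means lower luciferase signal from less NR2E3 corepressor binding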
# * = called active by the depositor; x = not tested or not shown.
SMILES,MC4R barr agon,NR1D1 modulator,NR2E3 ag-1,MC4R antag cAMP,PG9 binder,NR2E3 ag-2
CCCCC1=CC2=C(c3ccco3)C(=O)C(C)(OC(=O)c3ccc(OC)cc3)C(=O)C2=CN1CCCN(CC)CC (centres undefined),0,-9,0,-2,2,-55
O=C(C1=NN(c2ccccc2)C2C(=O)N(c3ccccc3Cl)C(=O)C12)c1ccccc1 (centres undefined),9.1*,1,-1,14,-1,-15
O=[N+]([O-])c1nn(-c2ccc3c(c2)OCCO3)n(O)c1=Nc1ccc(Cl)cc1,-1,x,6,13,0,86*
Cc1sc2ncn(CC(=O)N(C)C3CCCCC3)c(=O)c2c1C,-1,-3,-3,6,-1,-31
CCOC(=O)C1=C(COC(=O)/C=C/c2ccc(OC)cc2OC)NC(=O)NC1C (centres undefined),0,4,-2,4,0,-19
CSc1ccc(Cl)c(C(=O)OCC(=O)NCC(C)C)c1,1,1,2,-4,3,-8
COC(=O)c1ccc(CSc2ncnc3ccccc23)o1,0,-1,4,1,-3,15
Cc1cccc(OCc2nnc(SCC(=O)Nc3ccc(C)c(Cl)c3)o2)c1,27*,0,3,-7,-1,-15
Cc1ccc(SCc2ccc(C(=O)Nc3cc([N+](=O)[O-])ccc3C)cc2)cc1,23*,3,2,4,-3,-69
CCCCC1=CC2=C(c3ccco3)C(=O)C(C)(OC(=O)c3ccc(OC)cc3)C(=O)C2=CN1CCN1CCOCC1 (centres undefined),-3,x,4,1,x,-28
Cc1ccc(Cl)cc1NC(=O)c1cc2ccccc2cc1O,8.4*,2,-2,26,2,-52
CCOC(=O)c1ccc(-n2nc(C)cc2C)cc1,2,6,-5,0,0,-11
Nc1nnc(-c2ccccc2F)s1,0,8,2,1,1,5
CC(C)C[C@H](NC(=O)OC(C)(C)C)c1nnc(SCC(=O)Nc2ccc(Br)cc2)o1,8.3*,1,4,2,-3,6
COc1ccc(C2NCCc3c2[nH]c2ccccc32)cc1COc1ccc(F)cc1 (centres undefined),24*,-8,0,-3,-2,39
COc1ccc(CCNC(=O)c2sc3cc(C)ccc3c2Cl)cc1,9.4*,0,4,2,1,-26
CCc1ccc(S(=O)(=O)c2nnn3c2nc(NCCNC(C)=O)c2ccccc23)cc1,3,-2,-2,-25,0,10
CC(=O)c1ccc(OCCCC(=O)Nc2ccc(C)c(S(=O)(=O)N3CCCCC3)c2)cc1,-4,7,x,-2,-1,25
CCOc1ccc(-n2c(N)c(-c3nc4ccccc4[nH]3)sc2=S)cc1,8.8*,3,-2,2,-2,-5
Cc1ccc(OCC(=O)NC(=S)Nc2ccccn2)c(Br)c1,8.6*,-4,3,-9,3,-11
O=C(CCSCc1ccccc1Cl)NCc1cccs1,-2,0,2,0,1,-15
S=C1SCN(Cc2ccccc2)CN1Cc1ccco1,-2,-1,x,22,-1,-15
Cc1nnc2n(C3CCCCC3)c(=O)c3c4c(sc3n12)COC(C)(C)C4,0,5,2,6,2,11
CCCCN(C)C(=O)c1nc2ccccn2c1CN1CCN(c2ncccn2)CC1,1,3,3,-7,-2,7
Cn1ncc2c(O/N=C(\N)c3ccc(C(C)(C)C)cc3)ncnc21,36*,x,-2,12,x,5
SMILES,MC4R barr agon,NR1D1 modulator,NR2E3 ag-1,MC4R antag cAMP,PG9 binder,NR2E3 ag-2
O=C(CSc1nnc(-c2ccc(F)cc2)o1)Nc1ccc(S(=O)(=O)N2CCCC2)cc1,-1,-1,3,12,-3,9
CCOC(=O)c1ccc(S(=O)(=O)NC2CC2)cc1,0,-1,0,0,-1,-20
O=C(Nc1cccc([N+](=O)[O-])c1)C1C2CC/C=C\CCC21 (centres undefined),8.9*,-5,-2,7,1,-33
COc1ccc(C(C(=O)NC2CCCCC2)N(C(=O)CCl)c2ccc(C)cc2)cc1 (centres undefined),18*,3,-2,6,-1,4
Cc1cc(N2CCCC2=O)cc(C)c1S(=O)(=O)NCCOc1ccc(C(C)(C)C)cc1,-1,12,3,1,2,95*
CN(C)S(=O)(=O)c1ccc2nc(NC(=O)c3cccnc3)sc2c1,-1,-4,-2,5,-2,-65
Cc1cccc(-c2n[nH]c(=S)n2/N=C/c2cccs2)c1,0,1,-2,25,-1,13
Cc1ccc2nc(-c3ccc(NC(=O)Cc4cccs4)cc3)[nH]c2c1,9.4*,6,5,15,1,-108
CN(C(=O)c1ccc2c(c1)SC1=NS(=O)(=O)CCN12)C(c1ccccc1)c1ccccc1,-2,-2,0,7,-2,-8
COc1ccc(C(=O)CNc2ccccc2C#N)cc1,8.3*,-7,-1,12,0,-64
[O-][n+]1onc2c1CCc1c-2nn(-c2ccccc2Cl)[n+]1[O-],5,-4,3,37*,-1,12
CCCOc1ccccc1C(=O)NC(CO)C(=O)O (centres undefined),0,-5,-1,3,-3,-5
COc1ccc(OC)c(/C=C2/Sc3ccccc3C2=O)c1,9.5*,2,-1,9,-1,-41
CN(C)c1ccc(NC(=O)CCN2C(=O)c3cccc([N+](=O)[O-])c3C2=O)cc1,1,-4,-2,11,-8,5
O=C(Nc1ccc(Cl)cc1)N1CCC(c2nc(-c3ccccc3Cl)no2)CC1,9.0*,1,2,21,0,40
Cc1c(NS(=O)(=O)c2cccs2)cccc1-c1nc2cccnc2s1,0,-1,0,8,-1,-49
CCC1CCCCN1C(=O)c1cc2c(=O)n3cccc(C)c3nc2s1 (centres undefined),-1,x,1,-7,x,-15
COc1ccccc1N1CCN(S(=O)(=O)c2c(C)sc3ncn(CC(=O)NCCN(C)C)c(=O)c23)CC1,0,-3,4,0,0,-36
O=C(Nc1cc2c(cc1Cl)OCCO2)c1ccco1,3,-4,-1,6,0,-74
Cc1cc(C)n(-c2nc(Nc3ccccc3)nc(-n3nc(C)cc3C)n2)n1,-2,-16,5,-3,-2,-1
O=Nc1c(O)n(Cc2c(Cl)cccc2Cl)c2ccccc12,8.4*,1,-1,0,0,-47
